# NR2E3 ag-1: inhibitors of NR2E3-RetCOR corepressor binding, primary screen, NR2E3 agonist project, biochemical, TR-FRET, GST-NR2E3, biotin-RetCOR; 1536-well; Photoreceptor-specific nuclear receptor (Homo sapiens), Q9Y5X4; inhibition of corepressor binding, % at 4.78 µM; AID 2300, 2010; 320,000 tested, 0.12% active;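 active = percent inhibition above the cutoff of mean plus 3 SD of all tested compounds, set per screening campaign, cut at about 20% in these data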;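 also: 0% = DMSO wells and 100% = biotin wells as full block of FRET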
# Target sequence (Q9Y5X4 whole entry, looked up): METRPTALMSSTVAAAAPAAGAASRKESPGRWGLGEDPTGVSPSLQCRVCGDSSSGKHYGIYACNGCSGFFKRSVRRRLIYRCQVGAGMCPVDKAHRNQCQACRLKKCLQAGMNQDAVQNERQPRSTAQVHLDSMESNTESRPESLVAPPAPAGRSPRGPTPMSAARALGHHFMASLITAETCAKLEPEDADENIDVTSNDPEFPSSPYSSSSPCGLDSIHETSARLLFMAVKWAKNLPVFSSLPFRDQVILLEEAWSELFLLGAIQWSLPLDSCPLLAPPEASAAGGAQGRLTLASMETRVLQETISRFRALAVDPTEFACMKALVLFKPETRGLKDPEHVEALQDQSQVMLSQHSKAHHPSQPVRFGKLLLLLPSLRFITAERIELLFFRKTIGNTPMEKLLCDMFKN
#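 Test system – NR2E3–RetCOR corepressor complex · Quantity – NR2E3 fusion 1.35 nM · Buffer or medium – Tris pH 7.5 · Incubation – Compound–protein incubation for 5 h at 4 °C · Technique – TR-FRET, Eu(K)-anti-GST donor, streptavidin-D2 acceptor, ex 340, em 617/671 nm · Evaluation – percent inhibition of 671/617 nm emission ratio versus biotin and DMSO controls · Plate – 1536-well format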
# NR2E3 ag-2: NR2E3 agonists in two-hybrid cells, primary screen, cell-based, luminescence, CHO-S, Gal4-NCOR/VP16-NR2E3; luciferase; 360,000 tested, 0.35% active; inhibition of corepressor binding, % at 3.98 µM; AID 602229, 2012;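 active = inhibition above the mean of all tested compounds plus 3 SD, cut at about 70% in these data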;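 also: 0% = DMSO with NR2E3 transfected cells and 100% = cells lacking NR2E3 construct; higher means lower luciferase signal from less NR2E3 corepressor binding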
# TROY NFkB inh: inhibitors of TROY-driven NF-kB signaling, primary screen, Q293 LMP1-TROYcd cells, NF-kB luciferase, uHTS; Q293 LMP1-TROYcd NF-kB luciferase reporter, 4 h; inhibition, % at 10 µM; 360,000 tested, 0.98% active; AID 1347056, 2019;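 active = compounds whose plate-normalised and pattern-corrected inhibition of the luciferase reporter signal at the single screening dose is 50% or more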
# EBV LMP1 NFkB: EBV LMP1-driven NF-kappaB luciferase reporter inhibitors, primary screen, cell-based, luminescence, single point; 350,000 tested, 0.69% active; inhibition, % at 12.5 µM; LMP1-induced NF-kappaB luciferase reporter cells; in the data active = inhibition above about 41%;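 also: 0% = neutral control wells and 100% = reference inhibitor control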
# HIF act: HIF pathway transcriptional activators, primary screen, cell-based, U2OS HRE-luciferase, luminescence; activation, % at 7.5 µM (by protocol); U2OS HRE-luciferase reporter; normalized: DMSO 0%, desferrioxamine 100%; 300,000 tested, 0.32% active;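 active = mean activation of at least 10% of the iron chelator positive control signal, with at least half of replicates also reaching 10%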
# * marks the source's active call; other numbers are inactive results; ? = inconclusive; nt = no result shown. The list is not random: actives were taken first. Their share in the collection is about 2%.
SMILES,NR2E3 ag-1,NR2E3 ag-2,TROY NFkB inh,EBV LMP1 NFkB,HIF act
COc1ccccc1C(C)NS(=O)(=O)c1cccs1 (stereo not drawn),1,nt,nt,nt,0
CCCC(=O)N1CCCC(c2cc(C(=O)NCc3ccc(F)cc3)no2)C1 (stereo not drawn),nt,-13,2,nt,nt
O=C(NNC(=O)c1cc(Cl)nc2ccccc12)c1ccccc1F,2,12,6,5,0
O=C(Nc1cc(Cl)ccc1O)c1snnc1-c1ccccc1,1,33,55*,13,-1
CC(Sc1nc2ccccc2c(=O)n1CCCN1CCOCC1)C(=O)N1CCc2ccccc21 (stereo not drawn),nt,8,-3,7,nt
COc1ccc(-c2cc(C(=O)NCc3cccc(C(F)(F)F)c3)[nH]n2)c(C)c1,nt,-17,17,nt,nt
Oc1c(Br)cc(Br)cc1C=Nc1ccc2c(c1)OCO2,1,-12,-17,-1,nt
NCCN1C(=O)S/C(=C\c2ccc3c(c2)OCO3)C1=O,-8,-5,57*,5,2
Cc1nnc(N/N=C/c2ccc(-c3ccc(Br)cc3)o2)n1N,-4,-22,-5,-1,0
O=C1C(C=NCCCN2CCOCC2)=C(O)c2ccccc21,3,-20,58*,-3,2
CC(=O)Nc1sc2c(c1-c1nc3ccccc3s1)CCN(C(C)C)C2,-4,3,-1,78*,nt
Cc1ccc(C(NC(=O)NC(C)c2ccccc2)C(Cl)(Cl)Cl)cc1F (stereo not drawn),-2,5,58*,10,-1
CC(C(=O)NCc1ccc(Cl)cc1)n1cccc1C(=O)c1ccccc1 (stereo not drawn),2,9,-11,74*,0
Cc1ccc(/C=C/C(=O)C2C(=O)c3ccccc3C2=O)cc1,2,-128,-6,47*,0
CC(=O)N/C(=C\c1ccccc1)C(=O)OCc1cccc(S(=O)(=O)N(C)C)c1,nt,-4,34,0,-39
N#CCSc1n[nH]c2nc3c(c(=O)n12)C1(CCCCC1)Cc1ccccc1-3,-1,-44,50*,6,0
CC(NS(=O)(=O)c1ccc(OCC(=O)NCc2ccccn2)cc1)c1ccccc1 (stereo not drawn),-4,3,-9,-5,-2
O=C(CSCC(=O)Nc1nc(-c2ccc3c(c2)OCO3)cs1)Nc1nccs1,2,-30,25,85*,3
COc1ccc(OC)c(/C=C/C(=O)N(C)CC(=O)Nc2cc(C)ccc2C)c1,0,-2,9,-2,1
COc1cccc(Cn2c(N)c(C#N)c3nc4ccccc4nc32)c1OC,5,0,65*,7,0
CC(C)(C)c1nnc(NS(=O)(=O)c2cc(Cl)ccc2Cl)s1,-1,-2,12,-3,0
Nc1ncnc2c1nc(-c1ccccc1)n2C1OC(CO)C(O)C1O (stereo not drawn),nt,7,4,nt,nt
COCCCn1cnnc1SCC(=O)Nc1ccc(S(=O)(=O)N2CCCC2)cc1,0,-11,-10,60*,1
CC(=O)Nc1cccc(-c2csc(N)n2)c1,4,-12,15,4,0
Cc1ccccc1-n1ncc2c([N+](=O)[O-])cc([N+](=O)[O-])cc21,4,4,51*,-2,0
SMILES,NR2E3 ag-1,NR2E3 ag-2,TROY NFkB inh,EBV LMP1 NFkB,HIF act
CC(=O)O[C@H]1CC[C@@]2(C)C(=CC[C@H]3[C@@H]4CC[C@H](C(C)=O)[C@@]4(C)CC[C@@H]32)C1,-4,4,5,54*,0
COc1cc(OC)cc(-c2c(C#Cc3ccsc3)c3cc(-c4ccc(OC)c(F)c4)ccc3n2C)c1,nt,-13,-15,-5,nt
Cc1cccc(NC(=O)c2ncn3c2C(=O)N[C@@H](C)C3)c1,nt,18,8,12,nt
CCOC(=O)c1sc2nc(C)nc(NCc3ccccc3)c2c1C,2,-33,16,52*,-2
Cc1cc(F)ccc1S(=O)(=O)N1CCCOC1CNC(=O)C(=O)NC1CCCC1 (stereo not drawn),1,-14,-23,-3,0
CC1(C)Oc2ccc(NC(=O)C3COc4ccccc4O3)cc2O1 (stereo not drawn),-4,8,54*,-7,-2
COC(=O)[C@@]1(C)[C@H]2C(=O)N(Cc3ccccc3)C(=O)[C@H]2[C@H]2CN=C(SCc3ccc(C#N)cc3)N21,nt,-11,2,12,nt
COC(=O)Cc1[nH]n(-c2nc3ccccc3s2)c(=O)c1C(C)=Nc1ccc(C)cc1,1,1,82*,82*,-6
CCn1c2ccccc2c2cc(NC(=O)c3ccccc3-c3ccccc3C(=O)O)ccc21,4,-36,0,52*,-1
Cc1ccsc1C(=O)N1CCC1(C)C(=O)Nc1cccc(C#N)c1 (stereo not drawn),nt,8,4,nt,nt
CC1=C(C(=O)N(C(C)C)C(C)C)CC(CC(=O)NC(c2ccccc2)c2ccccc2)C(=O)N1Cc1ccc(F)cc1 (stereo not drawn),nt,-8,13,nt,nt
O=C(N/N=C/c1ccc(O)cc1O)c1ccc(CN2C(=O)c3cccc4cccc2c34)cc1,7,-22,-10,50*,13*
COC(CNS(=O)(=O)c1ccc(S(=O)(=O)NC2CC2)cc1)OC,nt,-49,5,0,0
Cc1ccccc1-c1nc2sc3c(c2c(=O)n1N)CCCC3,-2,-37,77*,-15,2
CCCCCc1ccc(OCCCC[n+]2cccc(C)c2)c(CCCCC)c1,2,-5,59*,16,0
Cc1nc2cc(-c3ccccc3)sc2c(=O)n1N,2,-69,79*,74*,?
COCCn1c(C)cc(C(=O)COC(=O)c2ccc(Br)o2)c1C,1,-55,55*,-34,2
O=C(Nc1ccc(N2CCCC2)c(Cl)c1)c1ccco1,-4,-175,-53,1,2
CCCc1nc(SCC(=O)NCc2ccco2)c2c(=O)n(C)c(=O)n(C)c2n1,4,-28,6,66*,0
COc1cccc(CCC(=O)Nc2cc3c(cc2C(=O)O)OCCCO3)c1OC,6,-41,-6,-1,nt
COc1ccc2oc(C(=O)N3CCc4ccccc43)c(C)c2c1,1,-150,63*,37,-2
Cc1ccc(Cl)c(NC(=O)CN2C(=O)C(C)N(c3ccc(F)cc3)C2=O)c1Cl (stereo not drawn),nt,-2,5,3,nt
Cc1[nH]n(-c2ccc(Br)cc2)c(=O)c1/C=N/NC(=O)c1ccccc1,nt,-47,2,47*,1
COc1cc(C(=O)O/N=C(\N)c2ccccn2)cc(OC)c1OC,-1,-25,-29,-3,3
FC(F)Sc1ccc(NC(=S)NC(c2ccccc2)c2ccccc2)cc1,5,-15,52*,1,0
Cn1c(/C=C/c2ccc([N+](=O)[O-])o2)nc2ccccc2c1=O,-7,29,-3,88*,-6

# High-throughput results from PubChem BioAssay.
